# Test results reported in ChEMBL document CHEMBL1151705, “Novel azalides derived from 16-membered macrolides. Part II: Isolation of the linear 9-formylcarboxylic acid and its sequential macrocyclization with an amino alcohol or an azidoamine” (2008).
# Key:
# [1] = test system: Streptococcus pneumoniae; experiment: Antimicrobial activity against Streptococcus pneumoniae 8 expressing inducible ermB after 20 hrs by agar dilution method; assay type: functional
# Procedure, shortened: (§1)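 Streptococci, H. influenzae and M. catarrhalis were precultured on blood agar plates. Suspensions of about 10⁶ CFU/ml were inoculated onto sensitivity disk agar supplemented with 5% horse blood and incubated at 37 °C for 20 h. MIC was read as the lowest drug concentration with no visible growth.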
# [2] = test system: Streptococcus pneumoniae; experiment: Antimicrobial activity against Streptococcus pneumoniae 9 expressing mefA after 20 hrs by agar dilution method; assay type: functional; conditions: Streptococcus pneumoniae, 20 h; read-out: MIC; procedure, shortened: as §1
# [3] = test system: Streptococcus pneumoniae; experiment: Antimicrobial activity against Streptococcus pneumoniae 10 expressing mefA after 20 hrs by agar dilution method; assay type: functional; conditions: Streptococcus pneumoniae, 20 h; read-out: MIC; procedure, shortened: as §1
# [4] = test system: Streptococcus pyogenes; experiment: Antimicrobial activity against drug-susceptible Streptococcus pyogenes 1 after 20 hrs by agar dilution method; assay type: functional; conditions: Streptococcus pyogenes, 20 h; read-out: MIC; procedure, shortened: as §1
# [5] = test system: Streptococcus pyogenes; experiment: Antimicrobial activity against Streptococcus pyogenes 2 constitutively expressing ermB after 20 hrs by agar dilution method; assay type: functional; procedure, shortened: as §1
# [6] = test system: Streptococcus pyogenes; experiment: Antimicrobial activity against Streptococcus pyogenes 3 expressing mefA after 20 hrs by agar dilution method; assay type: functional; conditions: Streptococcus pyogenes, 20 h; read-out: MIC; procedure, shortened: as §1
# [7] = test system: Moraxella catarrhalis; experiment: Antimicrobial activity against drug-susceptible Moraxella catarrhalis 1 after 20 hrs by agar dilution method; assay type: functional; procedure, shortened: as §1
# [8] = test system: Moraxella catarrhalis; experiment: Antimicrobial activity against drug-susceptible Moraxella catarrhalis 2 after 20 hrs by agar dilution method; assay type: functional; procedure, shortened: as §1
# [9] = test system: Haemophilus influenzae; experiment: Antimicrobial activity against drug-susceptible Haemophilus influenzae 1 after 20 hrs by agar dilution method; assay type: functional; conditions: Haemophilus influenzae, 20 h; read-out: MIC; procedure, shortened: as §1
# [10] = test system: Haemophilus influenzae; experiment: Antimicrobial activity against drug-susceptible Haemophilus influenzae 2 after 20 hrs by agar dilution method; assay type: functional; conditions: Haemophilus influenzae, 20 h; read-out: MIC; procedure, shortened: as §1
# [11] = test system: Haemophilus influenzae; experiment: Antimicrobial activity against drug-susceptible Haemophilus influenzae 3 after 20 hrs by agar dilution method; assay type: functional; conditions: Haemophilus influenzae, 20 h; read-out: MIC; procedure, shortened: as §1
# [12] = test system: Haemophilus influenzae; experiment: Antimicrobial activity against drug-susceptible Haemophilus influenzae 4 after 20 hrs by agar dilution method; assay type: functional; conditions: Haemophilus influenzae, 20 h; read-out: MIC; procedure, shortened: as §1
# [13] = test system: Staphylococcus aureus; experiment: Antimicrobial activity against drug-susceptible Staphylococcus aureus 209P JC-1 after 20 hrs by agar dilution method; assay type: functional
# Procedure, shortened: (§2)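 Agar dilution MIC. S. aureus seed culture was grown in sensitivity test broth. Cell suspension (about 10⁶ CFU/ml) was inoculated onto sensitivity disk agar with 5% horse blood and incubated at 37 °C for 20 h. MIC was the lowest drug concentration that prevented visible growth.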
# [14] = test system: Staphylococcus aureus; experiment: Antimicrobial activity against drug-susceptible Staphylococcus aureus 2 after 20 hrs by agar dilution method; assay type: functional; procedure, shortened: as §2
# [15] = test system: Staphylococcus aureus; experiment: Antimicrobial activity against drug-susceptible Staphylococcus aureus 3 after 20 hrs by agar dilution method; assay type: functional; procedure, shortened: as §2
# [16] = test system: Staphylococcus aureus; experiment: Antimicrobial activity against Staphylococcus aureus 4 constitutively expressing ermA after 20 hrs by agar dilution method; assay type: functional; procedure, shortened: as §2
# [17] = test system: Staphylococcus aureus; experiment: Antimicrobial activity against Staphylococcus aureus 5 expressing inducible ermB after 20 hrs by agar dilution method; assay type: functional; procedure, shortened: as §2
# [18] = test system: Streptococcus pneumoniae; experiment: Antimicrobial activity against drug-susceptible Streptococcus pneumoniae DP1 Type1 after 20 hrs by agar dilution method; assay type: functional; procedure, shortened: as §1
# [19] = test system: Streptococcus pneumoniae; experiment: Antimicrobial activity against drug-susceptible Streptococcus pneumoniae 2 after 20 hrs by agar dilution method; assay type: functional; conditions: Streptococcus pneumoniae, 20 h; read-out: MIC; procedure, shortened: as §1
# [20] = test system: Streptococcus pneumoniae; experiment: Antimicrobial activity against drug-susceptible Streptococcus pneumoniae 3 after 20 hrs by agar dilution method; assay type: functional; procedure, shortened: as §1
# [21] = test system: Streptococcus pneumoniae; experiment: Antimicrobial activity against Streptococcus pneumoniae 4 constitutively expressing ermB after 20 hrs by agar dilution method; assay type: functional; conditions: Streptococcus pneumoniae, 20 h; read-out: MIC; procedure, shortened: as §1
# [22] = test system: Streptococcus pneumoniae; experiment: Antimicrobial activity against Streptococcus pneumoniae 5 constitutively expressing ermB/mefA after 20 hrs by agar dilution method; assay type: functional; conditions: Streptococcus pneumoniae, 20 h; read-out: MIC; procedure, shortened: as §1
# [23] = test system: Streptococcus pneumoniae; experiment: Antimicrobial activity against Streptococcus pneumoniae 6 constitutively expressing ermB after 20 hrs by agar dilution method; assay type: functional; conditions: Streptococcus pneumoniae, 20 h; read-out: MIC; procedure, shortened: as §1
# [24] = test system: Streptococcus pneumoniae; experiment: Antimicrobial activity against Streptococcus pneumoniae 7 expressing inducible ermB after 20 hrs by agar dilution method; assay type: functional; procedure, shortened: as §1
# [25] = test system: Staphylococcus aureus; experiment: Antimicrobial activity against Staphylococcus aureus 6 expressing inducible ermC after 20 hrs by agar dilution method
# [26] = Streptococcus pneumoniae, 20 h, read-out: MIC
MIC [2] [µg/mL],MIC [3] [µg/mL],MIC [4] [µg/mL],MIC [5] [µg/mL],MIC [6] [µg/mL],MIC [7] [µg/mL],MIC [9] [µg/mL],MIC [10] [µg/mL],MIC [11] [µg/mL],MIC [12] [µg/mL],MIC [13] [µg/mL],MIC [14] [µg/mL],MIC [16] [µg/mL],MIC [17] [µg/mL],MIC [19] [µg/mL],MIC [21] [µg/mL],MIC [22] [µg/mL],MIC [23] [µg/mL],MIC [25] [µg/mL],SMILES,other results
0.13,0.13,0.25,> 128,1,1,32,1,8,8,0.5,1,> 128,0.5,0.13,> 128,> 128,> 128,0.5,CCOC(=O)[C@H]1[C@H](C)O[C@@H](O[C@H]2[C@H](N(C)C)[C@@H](O)[C@H](O[C@H]3[C@@H](CC=O)C[C@@H](C)[C@@H](O)CN(C)CCC(/C=C/Cc4ccnc5ccccc45)NC(=O)C[C@@H](OC(=O)CC)[C@@H]3OC)O[C@@H]2C)C[C@@]1(C)O (mixture of isomers),"MIC [1]: 8 µg/mL; MIC ([8]; Moraxella catarrhalis, 20 h, read-out: MIC): 2 µg/mL; MIC ([15]; Staphylococcus aureus, 20 h, read-out: MIC): 0.5 µg/mL; MIC [18]: 0.03 µg/mL; MIC [20]: 0.06 µg/mL; MIC [24]: 8 µg/mL"
0.25,0.25,0.5,> 128,2,2,64,2,16,32,1,2,> 128,0.5,0.13,> 128,> 128,> 128,1,"CCOC(=O)[C@H]1[C@H](C)O[C@@H](O[C@H]2[C@H](N(C)C)[C@@H](O)[C@H](O[C@H]3[C@@H](CC=O)C[C@@H](C)[C@@H](O)CN(C)CCC(C/C=C/c4ccnc5ccccc45)NC(=O)C[C@@H](OC(=O)CC)[C@@H]3OC)O[C@@H]2C)C[C@@]1(C)O (single isomer, unassigned)","MIC [1, 26]: > 128 µg/mL; MIC [8]: 1 µg/mL; MIC [15]: 0.5 µg/mL; MIC [18, 26]: 0.13 µg/mL; MIC [20, 26]: 0.25 µg/mL; MIC [24, 26]: > 128 µg/mL"
